Measurements as given in ChEMBL document CHEMBL1287651, “Synthesis and in vitro antibacterial activity of fluoroquinolone derivatives containing 3-(N'-alkoxycarbamimidoyl)-4-(alkoxyimino) pyrrolidines” (2010).
≈ marks a conversion by molar mass, not a printed value.

Key:
Format in all cases: functional
Enterococcus faecalis [1] = experiment: Antibacterial activity against Enterococcus faecalis 08-10 after 18 to 24 hrs by twofold serial dilution method
Outline: (§1)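 MIC determined by the standard twofold serial dilution method on agar media, screening against Gram-positive and Gram-negative strains. Levofloxacin and gemifloxacin were run alongside as reference drugs.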

Enterococcus faecium [2] = experiment: Antibacterial activity against Enterococcus faecium 08-2 after 18 to 24 hrs by twofold serial dilution method; outline: as §1
[3] = tested on: Staphylococcus epidermidis; experiment: Antibacterial activity against methicillin-resistant Staphylococcus epidermidis 09-2 after 18 to 24 hrs by twofold serial dilution method
Outline: (§2)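 Standard twofold serial agar dilution method on agar media for MIC determination. Screened against representative Gram-positive and Gram-negative strains. Levofloxacin and GMFX served as control drugs.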

Enterococcus faecalis [4] = experiment: Antibacterial activity against Enterococcus faecalis 08-12 after 18 to 24 hrs by twofold serial dilution method; outline: as §1
Pseudomonas aeruginosa [5] = experiment: Antibacterial activity against Pseudomonas aeruginosa ATCC 27853 after 18 to 24 hrs by twofold serial dilution method; outline: as §1
Streptococcus pneumoniae [6] = experiment: Antibacterial activity against Streptococcus pneumoniae 08-2 after 18 to 24 hrs by twofold serial dilution method; outline: as §1
Escherichia coli [7] = experiment: Antibacterial activity against Escherichia coli 08-22 after 18 to 24 hrs by twofold serial dilution method; outline: as §1
Staphylococcus aureus [8] = experiment: Antibacterial activity against methicillin-sensitive Staphylococcus aureus 08-2 after 18 to 24 hrs by twofold serial dilution method; outline: as §2
[9] = tested on: Staphylococcus epidermidis; experiment: Antibacterial activity against methicillin-sensitive Staphylococcus epidermidis 09-3 after 18 to 24 hrs by twofold serial dilution method; outline: as §2
Enterococcus faecium [10] = experiment: Antibacterial activity against Enterococcus faecium 08-7 after 18 to 24 hrs by twofold serial dilution method; outline: as §1
Pseudomonas aeruginosa [11] = experiment: Antibacterial activity against Pseudomonas aeruginosa 09-32 after 18 to 24 hrs by twofold serial dilution method; outline: as §1
[12] = tested on: Staphylococcus epidermidis; experiment: Antibacterial activity against methicillin-sensitive Staphylococcus epidermidis 09-6 after 18 to 24 hrs by twofold serial dilution method; outline: as §2
Klebsiella pneumoniae [13] = experiment: Antibacterial activity against Klebsiella pneumoniae 09-23 after 18 to 24 hrs by twofold serial dilution method; outline: as §1
Pseudomonas aeruginosa [14] = experiment: Antibacterial activity against Pseudomonas aeruginosa 09-35 after 18 to 24 hrs by twofold serial dilution method; outline: as §1
Escherichia coli [15] = experiment: Antibacterial activity against Escherichia coli 08-21 after 18 to 24 hrs by twofold serial dilution method; outline: as §1
Staphylococcus aureus [16] = experiment: Antibacterial activity against methicillin-resistant Staphylococcus aureus 08-1 after 18 to 24 hrs by twofold serial dilution method; outline: as §2
Pseudomonas aeruginosa [17] = experiment: Antibacterial activity against Pseudomonas aeruginosa 09-33 after 18 to 24 hrs by twofold serial dilution method; outline: as §1
[18] = tested on: Staphylococcus epidermidis; experiment: Antibacterial activity against methicillin-resistant Staphylococcus epidermidis 09-4 after 18 to 24 hrs by twofold serial dilution method; outline: as §2
Klebsiella pneumoniae [19] = experiment: Antibacterial activity against Klebsiella pneumoniae 09-21 after 18 to 24 hrs by twofold serial dilution method; outline: as §1
Staphylococcus aureus [20] = experiment: Antibacterial activity against Staphylococcus aureus ATCC […] after 18 to 24 hrs by twofold serial dilution method; outline: as §1
Klebsiella pneumoniae [21] = experiment: Antibacterial activity against Klebsiella pneumoniae 09-22 after 18 to 24 hrs by twofold serial dilution method; outline: as §1
Escherichia coli [22] = experiment: Antibacterial activity against Escherichia coli ATCC 25922 after 18 to 24 hrs by twofold serial dilution method; outline: as §1
Streptococcus pneumoniae [23] = experiment: Antibacterial activity against Streptococcus pneumoniae 08-4 after 18 to 24 hrs by twofold serial dilution method; outline: as §1
Pseudomonas aeruginosa [24] = experiment: Antibacterial activity against Pseudomonas aeruginosa 09-34 after 18 to 24 hrs by twofold serial dilution method; outline: as §1
[25] = tested on: Staphylococcus epidermidis; experiment: Antibacterial activity against methicillin-resistant Staphylococcus epidermidis 09-3 after 18 to 24 hrs by twofold serial dilution method; outline: as §2

Row | SMILES | MIC (Enterococcus faecalis [1]) [µg/mL] | MIC (Enterococcus faecium [2]) [µg/mL] | MIC [3] [µg/mL] | MIC (Enterococcus faecalis [4]) [µg/mL] | MIC (Pseudomonas aeruginosa [5]) [µg/mL] | MIC (Streptococcus pneumoniae [6]) [µg/mL] | MIC (Escherichia coli [7]) [µg/mL] | MIC (Staphylococcus aureus [8]) [µg/mL] | MIC [9] [µg/mL] | MIC (Enterococcus faecium [10]) [µg/mL] | MIC (Pseudomonas aeruginosa [11]) [µg/mL] | MIC [12] [µg/mL] | MIC (Klebsiella pneumoniae [13]) [µg/mL] | MIC (Pseudomonas aeruginosa [14]) [µg/mL] | MIC (Escherichia coli [15]) [µg/mL] | MIC (Staphylococcus aureus [16]) [µg/mL] | MIC (Pseudomonas aeruginosa [17]) [µg/mL] | MIC [18] [µg/mL] | MIC (Klebsiella pneumoniae [19]) [µg/mL] | MIC (Staphylococcus aureus [20]) [µg/mL] | also measured
1 | CCO/N=C1\CN(c2nc3c(cc2F)c(=O)c(C(=O)O)cn3-c2ccc(F)cc2F)CC1/C(N)=N\OC (stereo not given) | > 128 | > 128 | 0.125 (≈ 0.241 µM) | > 128 | 32 (≈ 61.7 µM) | 32 (≈ 61.7 µM) | > 128 | 0.25 (≈ 0.482 µM) | 0.125 (≈ 0.241 µM) | > 128 | > 128 | 0.25 (≈ 0.482 µM) | 32 (≈ 61.7 µM) | > 128 | > 128 | 0.25 (≈ 0.482 µM) | > 128 | 0.25 (≈ 0.482 µM) | 0.25 (≈ 0.482 µM) | 0.25 (≈ 0.482 µM) | MIC (Klebsiella pneumoniae [21]): 32 µg/mL (≈ 61.7 µM); MIC (Escherichia coli [22]): 128 µg/mL (≈ 247 µM); MIC (Streptococcus pneumoniae [23]): 32 µg/mL (≈ 61.7 µM); MIC (Pseudomonas aeruginosa [24]): > 128 µg/mL; MIC [25]: 0.25 µg/mL (≈ 0.482 µM)
2 | CCO/N=C(/N)C1CN(c2nc3c(cc2F)c(=O)c(C(=O)O)cn3-c2ccc(F)cc2F)C/C1=N\OC (stereo not given) | > 128 | > 128 | 2 (≈ 3.86 µM) | > 128 | > 128 | > 128 | > 128 | 0.25 (≈ 0.482 µM) | 0.125 (≈ 0.241 µM) | > 128 | > 128 | 0.25 (≈ 0.482 µM) | > 128 | > 128 | > 128 | 0.25 (≈ 0.482 µM) | > 128 | 0.25 (≈ 0.482 µM) | > 128 | 0.125 (≈ 0.241 µM) | MIC (Klebsiella pneumoniae [21]): 32 µg/mL (≈ 61.7 µM); MIC (Escherichia coli [22]): > 128 µg/mL; MIC (Streptococcus pneumoniae [23]): > 128 µg/mL; MIC (Pseudomonas aeruginosa [24]): > 128 µg/mL; MIC [25]: 0.25 µg/mL (≈ 0.482 µM)
3 | CCO/N=C1\CN(c2nc3c(cc2F)c(=O)c(C(=O)O)cn3-c2ccc(F)cc2F)CC1/C(N)=N\OCC (stereo not given) | 128 (≈ 240 µM) | 128 (≈ 240 µM) | 0.06 (≈ 0.113 µM) | 128 (≈ 240 µM) | 64 (≈ 120 µM) | 128 (≈ 240 µM) | 128 (≈ 240 µM) | 0.06 (≈ 0.113 µM) | 32 (≈ 60.1 µM) | 128 (≈ 240 µM) | 128 (≈ 240 µM) | 32 (≈ 60.1 µM) | 128 (≈ 240 µM) | 128 (≈ 240 µM) | 128 (≈ 240 µM) | 32 (≈ 60.1 µM) | 128 (≈ 240 µM) | 64 (≈ 120 µM) | 16 (≈ 30 µM) | 0.06 (≈ 0.113 µM) | MIC (Klebsiella pneumoniae [21]): 128 µg/mL (≈ 240 µM); MIC (Escherichia coli [22]): 16 µg/mL (≈ 30 µM); MIC (Streptococcus pneumoniae [23]): 128 µg/mL (≈ 240 µM); MIC (Pseudomonas aeruginosa [24]): 128 µg/mL (≈ 240 µM); MIC [25]: 0.06 µg/mL (≈ 0.113 µM)
